The list is not random: actives were taken first. Their share in the collection is about 2.6%.
FGF22 binding-1: binders of recombinant human FGF22 by thermal shift | Q9HCT0 | SYPRO orange fluorescence; percent of sucrose octasulfate shift, DMSO zero | activity (Tm shift, normalised), % at 9.99 µM | 1.5% of 340,000 active | AID 651658;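 active = mean Tm shift, scaled 0 neutral to 100 positive control, at about 1.3% or above, every replicate too, limit read from the data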
CASP6 VEID inh: caspase-6 (human) enzyme inhibition; P55212; purified caspase-6, Z-VEID-R110 cleavage fluorescence; inhibition, % at 12.5 µM; 0.53% of 350,000 active; AID 686996;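 active = mean inhibition across replicates at least about 35%, with every replicate also reaching that limit, limit read from the data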;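 also: 0% = median of neutral control wells and 100% = no fluorescence left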
Target sequence (P55212 24-179 limits assumed): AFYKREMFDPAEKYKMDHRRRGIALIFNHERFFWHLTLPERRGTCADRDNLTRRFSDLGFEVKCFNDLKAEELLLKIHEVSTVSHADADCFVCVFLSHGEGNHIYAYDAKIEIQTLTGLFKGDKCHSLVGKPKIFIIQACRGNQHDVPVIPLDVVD
Target sequence (P55212 194-293 limits assumed): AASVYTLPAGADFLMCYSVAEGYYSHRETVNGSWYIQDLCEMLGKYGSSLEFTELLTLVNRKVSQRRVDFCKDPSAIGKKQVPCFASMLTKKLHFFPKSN
NSD2 HMT inh: blocks human histone methyltransferase NSD2; O96028; NSD2 peptide methylation, AlphaScreen, 120 min; inhibition, % at 12.5 µM; 0.54% of 310,000 active; AID 743445; in the data active = inhibition above about 50%
UCH37 inh: inhibitors of human deubiquitinating enzyme UCH37. Q9Y5K5. purified proteasome/UCH37, Ub-AMC cleavage fluorescence. inhibition, % (no concentration beside the values). 0.33% of 330,000 active. AID 588478;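 active = mean inhibition over replicate wells above about 20%, limit read from the data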;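 also: 0% = compound-free wells with enzyme and 100% = wells lacking proteasome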
Target sequence (Q9Y5K5 whole entry, looked up): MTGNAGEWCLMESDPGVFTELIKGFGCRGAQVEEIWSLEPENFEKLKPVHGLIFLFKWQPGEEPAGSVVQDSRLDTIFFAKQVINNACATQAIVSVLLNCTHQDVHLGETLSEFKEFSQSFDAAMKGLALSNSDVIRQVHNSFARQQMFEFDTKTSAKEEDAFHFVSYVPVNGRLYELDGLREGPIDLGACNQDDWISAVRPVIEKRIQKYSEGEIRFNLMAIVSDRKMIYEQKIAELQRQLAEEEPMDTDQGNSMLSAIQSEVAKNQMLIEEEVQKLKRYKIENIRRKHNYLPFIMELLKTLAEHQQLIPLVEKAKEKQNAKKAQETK
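Test system – human UCH37 enzyme supplied as purified proteasome complex · Incubation – 30 min preincubation with enzyme, 25 min cleavage at room temperature · Detection – AMC fluorescence from Ub-AMC cleavage, excitation 355 nm, emission 460 nm · Benchmarks – no-proteasome wells (full inhibition) and compound-free wells (no inhibition)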
SIRT5 inh: sirtuin-5 (human) deacylase inhibition | 1.1% of 330,000 active | Purified SirT5, succinyl-peptide AMC, trypsin-coupled fluorescence | inhibition, % at 15 µM | Q9NXA8 | AID 652115; in the data active = inhibition above about 15%
FGF22 binding-2: FGF22 (human) binding in thermal shift. AID 720646. shares compounds with FGF22 binding-1. 2% of 1,000 active. recombinant FGF22 thermal shift, SYPRO orange fluorescence. thermal shift activity, °C (ΔTm) at 38 µM;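 active = fitted rise in melting shift crosses a set limit at or below the top valid dose tested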
SYPRO no-protein: counter-screen for FGF22 binders: compound-only thermal shift, no protein; AC50, µM (titrated, usually from 38 µM); 2% of 1,000 active; shares compounds with FGF22 binding-1; AID 743019; compound-only SYPRO orange thermal shift counter-screen;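 active = rising signal whose fitted curve reaches the 0.54 level within the top valid dose, showing a melting point, actives reach about 13 µM in these data; inactive = the rest, including activity in the opposite direction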; also: value is where the raw curve crosses a fixed level and not half-maximal
Starred values were filed as active, the others as inactive; i = inactive; nt = not tested or not shown; [ ] = dose if it differs, or a comment.

SMILES	FGF22 binding-1	CASP6 VEID inh	NSD2 HMT inh	UCH37 inh	SIRT5 inh	FGF22 binding-2	SYPRO no-protein
Cc1ccccc1OCCSc1nnc(-c2ccncc2)n1C	nt	nt	0.1	2.2	nt	nt	nt
O=C(OCC(=O)c1cccs1)c1cccc(C(=O)OCC(=O)c2cccs2)n1	2.2*	2.2	0.0	1.4	-3.4	0.026	i
COc1ccc(-n2nnnc2/C=C\Nc2ccc(C)cc2)cc1	24.7*	-1.1	0.3	-3.2	-2.8	0.094	i
Cc1ccccc1S(=O)(=O)NCC[C@@H]1CC[C@@H](NC(=O)Nc2cccc(Cl)c2)[C@@H](CO)O1	1.3*	-0.7	nt	nt	-0.5	-0.071[42 µM]	i
COc1cc(NS(=O)(=O)c2ccc(NS(=O)(=O)c3ccc(NC(C)=O)cc3)cc2)nc(OC)n1	1.4*	-0.8	2.3	6.5	6.5	0.121	i
COc1ccc(C(=O)C2CCCN(C(=O)c3cc(C(C)C)no3)C2)cc1F (stereo not given)	9.8*	3.0	-0.9	0.6	-2.7	0.065	i
CC(=O)c1sc(NC(=O)c2cc(=O)c3ccccc3o2)nc1C	5.1*	-0.1	-2.3	14.6	-21.2	-0.077	i
O=[N+]([O-])c1cccc(-c2csc(Nc3ccccc3)n2)c1	0.7	5.8	-2.0	7.2	-1.5	nt	nt
CC(C)(C)S(=O)(=O)/C(C#N)=N/Nc1ccc(Cl)cc1	1.7*	1.6	10.2	nt	0.6	0.023	i
O=C(O)C[C@H]1C[C@H]2c3cc(NC(=O)Nc4ccc(C(F)(F)F)cc4)ccc3O[C@H]2[C@H](CO)O1	-0.1	nt	nt	nt	-2.6	nt	nt
CO[C@H]1CN(C)C(=O)c2cc(NS(=O)(=O)c3ccccc3)ccc2OC[C@H](C)N(Cc2cccnc2)C[C@@H]1C	-0.2	-0.9	nt	nt	-5.5	nt	nt
CN(C)C(=O)C[C@@H]1CC[C@H]2[C@@H](COC[C@H](O)CN2C(=O)C2CCOCC2)O1	-0.7	-2.3	nt	nt	-0.8	nt	nt
CCOCCn1c(COc2ccc(C)cc2)nc2ccccc21	nt	nt	-3.0	6.4	nt	nt	nt
CC1(C(=O)NS(=O)(=O)c2cccc(F)c2)CCN1C(=O)Cc1ccc(-c2ccccc2)cc1 (stereo not given)	0.2	1.2	-3.9	nt	-0.6	nt	nt
O=C(N/N=C/c1c(O)n(-c2ccccc2Cl)c(=O)c2ccccc12)C1COc2ccccc2O1 (stereo not given)	nt	nt	2.0	-15.0	nt	nt	nt
COc1ccc(NC(=O)c2[nH]ncc2[N+](=O)[O-])cc1	1.4*	8.0	2.4	7.4	-1.4	-0.158	i
CC(C)NC(=O)COC(=O)c1ccc(Oc2ccccc2)cc1	nt	nt	-1.4	3.0	nt	nt	nt
CC(C)c1ccc(C=NN2CCCCC2)cc1	nt	nt	nt	0.5	nt	nt	nt
COc1ccccc1-c1ccc2n(c1=O)C[C@@H]1[C@@H](CO)[C@H](C(=O)NC3CCC3)N(C(=O)NC(C)C)[C@H]21	15.1*	2.5	nt	nt	-12.6	0.026	i
COc1ccc(NS(=O)(=O)c2cccc(C(=O)NNC(=O)c3ccccc3O)c2)cc1	2.0*	1.5	5.3	0.2	-0.8	0.093	i
O=C(O)CCN(Cc1ccccc1)S(=O)(=O)c1ccccc1Cl	2.9*	1.9	-3.2	2.8	-3.9	-0.164	i
O=C(C[C@H]1CC[C@H]2[C@@H](COC[C@H](O)CN2Cc2ccccc2)O1)NCCc1ccccc1	1.6*	0.1	nt	nt	-2.7	0.142	i
O=C(NCC[C@H]1CC[C@@H](NC(=O)c2cnccn2)[C@@H](CO)O1)Nc1ccc(Cl)cc1	0.1	2.7	nt	nt	1.0	nt	nt
C[C@@H]1CN([C@@H](C)CO)C(=O)c2cc(NS(C)(=O)=O)ccc2O[C@@H]1CN(C)C(=O)Nc1cccc2ccccc12	-0.1	-1.7	nt	nt	-3.7	nt	nt
COc1cc(NS(=O)(=O)c2ccc(NC(=S)NC(C)=O)cc2)nc(OC)n1	-0.1	-1.2	0.3	3.1	-0.7	nt	nt
SMILES	FGF22 binding-1	CASP6 VEID inh	NSD2 HMT inh	UCH37 inh	SIRT5 inh	FGF22 binding-2	SYPRO no-protein
COc1ccc(S(=O)(=O)N[C@@H]2C=C[C@H](CC(=O)NCCc3ccccc3)O[C@@H]2CO)cc1	1.4*	1.7	nt	nt	0.7	0.093[42 µM]	i
Cc1ccc(S(=O)(=O)N[C@H]2C=C[C@@H](CC(=O)N3CCc4ccccc4C3)O[C@@H]2CO)cc1	1.3*	4.5	nt	nt	1.4	-0.004	i
C[C@H](CO)N1C[C@H](C)[C@@H](CN(C)Cc2ccncc2)OCCCC[C@H](C)Oc2ccc(NS(=O)(=O)c3ccc(F)cc3)cc2C1=O	0.0	-0.7	nt	nt	2.1	nt	nt
C[C@@H](NC(=O)C[C@H]1C[C@@H]2c3cc(NC(=O)c4cccnc4)ccc3O[C@@H]2[C@H](CO)O1)c1ccccc1	0.1	-1.2	nt	nt	-1.5	nt	nt
C[C@@H]1CCCCO[C@@H](CN(C)S(=O)(=O)c2ccc(Cl)cc2)[C@@H](C)CN([C@@H](C)CO)C(=O)c2cc(NC(=O)Cc3ccccc3)ccc2O1	-0.4	-1.2	nt	nt	8.8	nt	nt
CCCNC(=O)N(C)C[C@@H]1Oc2cc(C#CC(C)(C)O)ccc2S(=O)(=O)N([C@@H](C)CO)C[C@@H]1C	0.1	-1.7	nt	nt	-0.2	nt	nt
O=C(c1ccccc1)N1CC(=O)N2[C@H](C1)[C@@H](c1ccc(C#CC3CC3)cc1)[C@@H]2CO	1.8*	4.1	nt	nt	-3.7	0.055[42 µM]	i
O=C(Nc1ccsc1C(=O)O)c1cccc(C(F)(F)F)c1	1.5*	0.5	1.8	nt	6.7	0.186	i
COc1ccc(C(=O)Nc2ccccc2N2CCOCC2)cc1S(=O)(=O)N1CCOCC1	20.9*	1.1	nt	4.5	-4.8	0.026	i
CN1C(=O)c2cc(NC(=O)c3ccc(F)c(F)c3)ccc2OC[C@H]2O[C@@H](CC(=O)N3CCOCC3)CC[C@@H]21	0.0	0.1	nt	nt	-1.3	nt	nt
O=C(Nc1ccc2c(c1)[C@H]1C[C@H](CC(=O)N3CCCCC3)O[C@@H](CO)[C@H]1O2)c1cccnc1	-0.1	-1.2	nt	nt	3.6	nt	nt
Cc1ccc(S(=O)(=O)N(C)c2ccc(OC(=O)COc3ccccc3)cc2)cc1	15.4*	-0.4	-1.3	1.6	-3.3	0.1	i
Cc1noc(C)c1NC(=O)Nc1ccc2c(c1)CC(=O)N([C@@H](C)CO)C[C@@H](C)[C@H](CN(C)C(=O)Nc1cccc3ccccc13)O2	-0.3	nt	nt	nt	-6.5	nt	nt
CN(C)CC(=O)N1CC2(C1)[C@H](c1ccccc1)[C@H](CO)N2C(=O)C1CCCC1	nt	2.0	nt	nt	2.8	nt	nt
CCNc1c(NS(=O)(=O)c2ccc(Br)s2)c(=O)oc2ccccc12	1.8*	-5.0	-0.4	-4.4	0.2	0.043	i
